The text below walks through data of ChEMBL document CHEMBL2385024, “Antiviral alkaloids produced by the mangrove-derived fungus Cladosporium sp. PJX-41” (J Nat Prod, 2013).

This test deals with Influenza A virus. The experiment in a line: Antiviral activity against Influenza A virus H1N1 infected in dog MDCK cells after 48 hrs by CPE inhibition assay. In kind it is functional, organism-based. Put shortly:
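CPE-inhibition format against influenza A (H1N1), with ribavirin run in parallel as the positive control; activity is expressed as IC50.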

A value given as a limit tells only on which side of the number the result lay.

Usually IC50 stands for the concentration that inhibits the measured activity by half. The low end stands for greater potency, the high end for weaker potency. Consider `O=C1N[C@@H]2c3nc4ccccc4c(=O)n3[C@H]1CC21c2ccccc2N2C(=O)[C@@H]3CCCN3[C@H]21` (stereo not given in full), for which 82 µM corresponded to half-maximal inhibition (IC50). As for `CC(=O)O[C@H](c1nc2ccccc2c(=O)n1[C@@H]1C[C@]2(OC1=O)c1ccccc1N1C(=O)C(C)(C)N(O)[C@H]12)C(C)C` [TRYPTOQUIVALINE], the figure is 89 µM; as for `O=C1NCc2nc3ccccc3c(=O)n2[C@@H]1Cc1c[nH]c2ccccc12`, 100 µM; as for `CC(=O)O[C@H](c1nc2ccccc2c(=O)n1[C@@H]1C[C@]2(OC1=O)c1ccccc1N1C(=O)[C@H](C)N[C@H]12)C(C)C` [DEOXYNORTRYPTOQUIVALINE], 87 µM.

For the compound `O=C1N[C@H]2c3[nH]c4ccccc4c3C[C@@H]1n1c2nc2ccccc2c1=O`, the 50% inhibitory concentration (IC50) was over 200 µM.

For the compound `CC(=O)O[C@H](c1nc2ccccc2c(=O)n1[C@@H]1C[C@]2(OC1=O)c1ccccc1N1C(=O)C(C)(C)N[C@H]12)C(C)C` [DEOXYTRYPTOQUIVALINE], the IC50 is 85 µM.

Compound `CC(C)=C1NC(=O)[C@@H](C[C@]2(O)c3ccccc3N3C(=O)[C@H](C)N[C@H]32)n2c1nc1ccccc1c2=O` registered an IC50 of 82 µM. In turn, `CC(C)=C1NC(=O)[C@@H](C[C@]2(O)c3ccccc3N3C(=O)C(C)(C)N[C@H]32)n2c1nc1ccccc1c2=O` displayed an IC50 of 100 µM.

In turn, `O=C1N[C@@H](O)c2nc3ccccc3c(=O)n2[C@@H]1Cc1c[nH]c2ccccc12` showed an IC50 of 100 µM. As for `O=C1NC(=O)[C@H](Cc2c[nH]c3ccccc23)n2c1nc1ccccc1c2=O`, the figure is 85 µM; as for `O=C1NC(=O)[C@@H](Cc2c[nH]c3ccccc23)n2c1nc1ccccc1c2=O`, 100 µM; as for `NC(=O)c1ncn([C@@H]2O[C@H](CO)[C@@H](O)[C@H]2O)n1` [RIBAVIRIN], 87 µM.

`CC(C)[C@H]1NC(=O)[C@@H](C[C@]2(O)C(=O)Nc3ccccc32)n2c1nc1ccccc1c2=O` [CLADOQUINAZOLINE] yielded a concentration for half-maximal inhibition (IC50) of 100 µM. The figure for `CC(=O)O[C@@H](c1nc2ccccc2c(=O)n1[C@@H]1C[C@]2(OC1=O)c1ccccc1N1C(=O)C(C)(C)N(O)[C@H]12)C(C)C` is 100 µM; for `CC(C)[C@@H]1NC(=O)[C@@H](C[C@]2(O)C(=O)Nc3ccccc32)n2c1nc1ccccc1c2=O` [EPI-CLADOQUINAZOLINE] it is 100 µM.
